In ChEMBL document CHEMBL4177755, “Combating Drug-Resistant Fungi with Novel Imperfectly Amphipathic Palindromic Peptides” (J Med Chem, 2018):

Experiments:
[1] = Bactericidal activity against Salmonella pullorum ATCC 7913; type: functional, Salmonella enterica subsp. enterica serovar Pullorum; conditions: Salmonella enterica, read-out: MBC99.9
How it was run: (§1)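 Wells from the 24 h, 37 °C MHB microdilution plates (bacteria at a final (0.5−1) × 10^5 CFU/mL; peptide diluted in 0.2% BSA) were plated on agar and incubated overnight. MBC is the lowest concentration killing >99.9% of cells. Each test was reproduced at least 3 times.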

Staphylococcus aureus [2] = assay: Bactericidal activity against methicillin-resistant Staphylococcus aureus ATCC 4330; type: functional; conditions: read-out: MBC99.9
How it was run: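 Bacteria at (0.5−1) × 10^5 CFU/mL in MHB were exposed to serially diluted peptide (0.2% BSA) for 24 h at 37 °C, then 50 μL aliquots were plated on agar overnight. MBC is the lowest concentration killing >99.9% of cells. At least 3 repeats.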

Staphylococcus aureus [3] = assay: Bactericidal activity against Staphylococcus aureus ATCC 29213; type: functional; conditions: read-out: MBC99.9; how it was run: as §1
Salmonella typhimurium [4] = assay: Antibacterial activity against Salmonella typhimurium ATCC 14028 after 24 hrs; type: functional, Salmonella enterica subsp. enterica serovar Typhimurium; conditions: Salmonella enterica, ATCC 14028, 24 h
How it was run: (§2)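 Broth microdilution. Mid-log bacteria in MHB at a final (0.5−1) × 10^5 CFU/mL were mixed with equal volumes of peptide serially diluted in 0.2% BSA. Plates were incubated 24 h at 37 °C and read at A492. MIC is the lowest concentration inhibiting 95% of growth. Each test was repeated at least 3 times.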

Candida albicans [5] = assay: Antifungal activity against Candida albicans SP3903 after 48 hrs by broth microdilution method; type: functional; conditions: SP3903, 48 h
How it was run: (§3)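 Modified CLSI M27-A2 broth microdilution. Yeast at (0.5−1) × 10^3 CFU/mL in MOPS-buffered RPMI 1640 was mixed 1:1 with peptide serially diluted in 0.2% BSA and incubated 48 h at 28 °C. Absorbance was read at 492 nm; MIC is the lowest concentration inhibiting 95% of growth. Triplicate, three biological replicates.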

Candida albicans [6] = assay: Antifungal activity against Candida albicans cgmcc 2.2086 in presence of ZnCl2 by broth dilution method; type: functional
Candida albicans [7] = assay: Fungicidal activity against Candida albicans SP3903 after 96 hrs; type: functional; conditions: SP3903, 96 h, read-out: MFC99.9
How it was run: (§4)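 After the 48 h, 28 °C broth microdilution in MOPS-buffered RPMI 1640 (inoculum (0.5−1) × 10^3 CFU/mL), 50 μL from each well was plated on YM agar for a further 48 h at 28 °C. MFC is the lowest concentration killing at least 99.9% of cells. Triplicate, three biological replicates.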

Candida albicans [8] = assay: Antifungal activity against Candida albicans SP3902 after 48 hrs by broth microdilution method; type: functional; conditions: SP3902, 48 h; how it was run: as §3
Staphylococcus aureus [9] = assay: Antibacterial activity against Staphylococcus aureus ATCC 25923 after 24 hrs; type: functional; conditions: ATCC 25923, 24 h
How it was run: (§5)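 Modified NCCLS broth microdilution. Mid-log bacteria at (0.5−1) × 10^5 CFU/mL in MHB were mixed 1:1 with peptide serially diluted in 0.2% BSA and incubated 24 h at 37 °C. Absorbance was read at 492 nm; MIC is the lowest concentration inhibiting 95% of growth. At least 3 repeats.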

Candida albicans [10] = assay: Antifungal activity against Candida albicans cgmcc 2.2086 in presence of FeCl3 by broth dilution method; type: functional
Pichia kudriavzevii [11] = assay: Fungicidal activity against Candida krusei cgmcc 2.1857 after 96 hrs; type: functional; conditions: cgmcc 2.1857, 96 h, read-out: MFC99.9
How it was run: (§6)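 Wells from the 48 h, 28 °C RPMI 1640/MOPS microdilution plates were plated on YM agar and incubated a further 48 h at 28 °C. MFC is the lowest concentration killing at least 99.9% of cells. Run in triplicate with three biological replicates.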

Escherichia coli [12] = assay: Antibacterial activity against Escherichia coli ATCC 25922 after 18 hrs in presence of NH4Cl by broth dilution method; type: functional; conditions: ATCC 25922, 18 h
Candida albicans [13] = assay: Antifungal activity against Candida albicans cgmcc 2.2086 in presence of NH4Cl by broth dilution method; type: functional
Candida albicans [14] = assay: Antifungal activity against Candida albicans cgmcc 2.2086 in presence of CaCl2 by broth dilution method; type: functional
Candida albicans [15] = assay: Fungicidal activity against Candida albicans cgmcc 2.2086 after 96 hrs; type: functional; conditions: cgmcc 2.2086, 96 h, read-out: MFC99.9; how it was run: as §4
Candida albicans [16] = assay: Antifungal activity against fluconazole-resistant Candida albicans 56452 after 48 hrs by broth microdilution method; type: functional; conditions: Candida albicans, 56452, 48 h; how it was run: as §3
Candida tropicalis = assay: Fungicidal activity against Candida tropicalis cgmcc 2.1975 after 96 hrs; type: functional; conditions: cgmcc 2.1975, 96 h, read-out: MFC99.9; how it was run: as §6
Candida albicans [17] = assay: Antifungal activity against Candida albicans 58288 after 48 hrs by broth microdilution method; type: functional; conditions: Candida albicans, 58288, 48 h; how it was run: as §3
Candida albicans [18] = assay: Antifungal activity against Candida albicans isolated from alveolar fluid after 48 hrs by broth microdilution method; type: functional; how it was run: as §3
Staphylococcus aureus [19] = assay: Antibacterial activity against methicillin-resistant Staphylococcus aureus ATCC 4330 after 24 hrs; type: functional; conditions: ATCC 4330, 24 h; how it was run: as §5
Salmonella typhimurium [20] = assay: Bactericidal activity against Salmonella typhimurium ATCC 14028; type: functional, Salmonella enterica subsp. enterica serovar Typhimurium; conditions: Salmonella enterica, read-out: MBC99.9; how it was run: as §1
Candida albicans [21] = assay: Fungicidal activity against fluconazole-resistant Candida albicans 56452 after 96 hrs; type: functional; conditions: Candida albicans, 56452, 96 h; read-out: MFC99.9; how it was run: as §4
Candida albicans [22] = assay: Fungicidal activity against Candida albicans 14936 after 96 hrs; type: functional; conditions: Candida albicans, 14936, 96 h; read-out: MFC99.9; how it was run: as §4
Escherichia coli [23] = assay: Antibacterial activity against Escherichia coli ATCC 25922 after 24 hrs; type: functional; conditions: ATCC 25922, 24 h; how it was run: as §2
Escherichia coli [24] = assay: Antibacterial activity against Escherichia coli 1005 after 24 hrs; type: functional; conditions: Escherichia coli, 1005, 24 h; how it was run: as §2
Pichia kudriavzevii [25] = assay: Antifungal activity against Candida krusei cgmcc 2.1857 after 48 hrs by broth microdilution method; type: functional; conditions: cgmcc 2.1857, 48 h
How it was run: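 Modified CLSI M27-A2 broth microdilution. Yeast were suspended in MOPS-buffered RPMI 1640 at a final (0.5−1) × 10^3 CFU/mL and mixed 1:1 with peptide serially diluted in 0.2% BSA. Plates were incubated 48 h at 28 °C and read at A492. MIC is the lowest concentration giving 95% inhibition. Run in triplicate with three biological replicates.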

[26] = Cytotoxicity against HEK293T cells assessed as cell viability at 2 to 64 uM after 24 hrs by MTT assay relative to control; type: cell-based, HEK-293T; conditions: human, read-out: Activity
How it was run: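 MTT viability assay. RAW264.7 or HEK293T cells at (1.0−2.0) × 10^5 per well were exposed to a peptide concentration series for 24 h at 37 °C in 5% CO2. MTT was then added at 0.5 mg/mL final for 4 h; formazan was dissolved in DMSO and read at 570 nm. Results average three independent trials.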

Escherichia coli [27] = assay: Antibacterial activity against Escherichia coli ATCC 25922 after 18 hrs in presence of NaCl by broth dilution method; type: functional; conditions: ATCC 25922, 18 h
[28] = Antibacterial activity against Salmonella pullorum ATCC 7913 after 24 hrs; type: functional, Salmonella enterica subsp. enterica serovar Pullorum; conditions: Salmonella enterica, ATCC 7913, 24 h; how it was run: as §2
Candida albicans [29] = assay: Antifungal activity against Candida albicans cgmcc 2.2086 in presence of MgCl2 by broth dilution method; type: functional
Candida albicans [30] = assay: Fungicidal activity against Candida albicans isolated from alveolar fluid after 96 hrs; type: functional; conditions: read-out: MFC99.9; how it was run: as §4

Row | Substance | MBC [1] | MBC (Staphylococcus aureus [2]) | MBC (Staphylococcus aureus [3]) | MIC95 (Salmonella typhimurium [4]) | MIC95 (Candida albicans [5]) | MIC (Candida albicans [6]) | MFC (Candida albicans [7]) | MIC95 (Candida albicans [8]) | MIC95 (Staphylococcus aureus [9]) | MIC (Candida albicans [10]) | MFC (Pichia kudriavzevii [11]) | MIC (Escherichia coli [12]) | MIC (Candida albicans [13]) | MIC (Candida albicans [14]) | MFC (Candida albicans [15]) | MIC95 (Candida albicans [16]) | MFC (Candida tropicalis) | MIC95 (Candida albicans [17]) | MIC95 (Candida albicans [18]) | MIC95 (Staphylococcus aureus [19]) | other results
1 | H-RRWRWWWRWRR-NH2 | 4 µM | 8 µM | 4 µM | 4 µM | 4 µM | 4 µM | 4 µM | 4 µM | 4 µM | 4 µM | 2 µM | 4 µM | 4 µM | 8 µM | 8 µM | 4 µM | 4 µM | 2 µM | 4 µM | 4 µM | MBC (Salmonella typhimurium [20]): 8 µM; MFC (Candida albicans [21]): 4 µM; MFC (Candida albicans [22]): 8 µM; MIC95 (Escherichia coli [23]): 4 µM; MIC95 (Escherichia coli [24]): 4 µM; MIC95 (Pichia kudriavzevii [25]): 2 µM; viability at 24 h, up to 64 µM [26]: 70 to 80%; MIC (Escherichia coli [27]): 4 µM; MIC95 [28]: 2 µM; MIC (Candida albicans [29]): 4 µM; MFC (Candida albicans [30]): 8 µM
2 | H-RRFRFFFRFRR-NH2 | 4 µM | 8 µM | 8 µM | 4 µM | 2 µM | 4 µM | 2 µM | 4 µM | 8 µM | 4 µM | 2 µM | 4 µM | 4 µM | 16 µM | 16 µM | 4 µM | 2 µM | 2 µM | 4 µM | 4 µM | MBC (Salmonella typhimurium [20]): 8 µM; MFC (Candida albicans [21]): 4 µM; MFC (Candida albicans [22]): 4 µM; MIC95 (Escherichia coli [23]): 4 µM; MIC95 (Escherichia coli [24]): 4 µM; MIC95 (Pichia kudriavzevii [25]): 2 µM; viability at 24 h, up to 64 µM [26]: 70 to 80%; MIC (Escherichia coli [27]): 4 µM; MIC95 [28]: 2 µM; MIC (Candida albicans [29]): 4 µM; MFC (Candida albicans [30]): 8 µM
3 | H-RIRIIIRIR-NH2 | 16 µM | 4 µM | 8 µM | 4 µM | 2 µM | 4 µM | 8 µM | 2 µM | 4 µM | 4 µM | 4 µM | 4 µM | 4 µM | 32 µM | 8 µM | 4 µM | 4 µM | 2 µM | 4 µM | 4 µM | MBC (Salmonella typhimurium [20]): 8 µM; MFC (Candida albicans [21]): 4 µM; MFC (Candida albicans [22]): 2 µM; MIC95 (Escherichia coli [23]): 8 µM; MIC95 (Escherichia coli [24]): 4 µM; MIC95 (Pichia kudriavzevii [25]): 2 µM; viability at 24 h, up to 64 µM [26]: 70 to 80%; MIC (Escherichia coli [27]): 8 µM; MIC95 [28]: 4 µM; MIC (Candida albicans [29]): 4 µM; MFC (Candida albicans [30]): 8 µM
4 | H-RIIRRIRRIIR-NH2 | 64 µM | 16 µM | > 64 µM | 16 µM | 4 µM | 64 µM | 4 µM | 16 µM | 32 µM | 16 µM | 8 µM | 16 µM | 16 µM | 64 µM | 64 µM | 8 µM | 2 µM | 8 µM | 16 µM | 16 µM | MBC (Salmonella typhimurium [20]): 32 µM; MFC (Candida albicans [21]): 8 µM; MFC (Candida albicans [22]): 8 µM; MIC95 (Escherichia coli [23]): 16 µM; MIC95 (Escherichia coli [24]): 8 µM; MIC95 (Pichia kudriavzevii [25]): 4 µM; viability at 24 h, up to 64 µM [26]: 70 to 80%; MIC (Escherichia coli [27]): 16 µM; MIC95 [28]: 16 µM; MIC (Candida albicans [29]): 32 µM; MFC (Candida albicans [30]): 32 µM
